Article PMC5197073 (Theranostics, 2017)

Legend:
[1] = tested on: C38 mouse colorectal carcinoma; experiment: In vivo growth inhibition of s.c. C38 tumors; conditions: C57Bl/6 mice, 100 mg/kg p.o. 5 times a week for two weeks; vs vehicle; P=0.0048
Procedure, shortened: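 C38 fragments, kept by serial s.c. passage, cut into 5×5×5 mm cubes and implanted into the backs of anaesthetised 8-week-old female C57Bl/6 mice. Dosing started on day 13, once daily by feeding tube, 5 days/week. Vehicle was 2% carboxymethylcellulose with 2 mg/mL methyl-4-hydroxybenzoate, also given to controls. Calipers were used three times weekly, with volume = length × width² × π/6.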

[2] = tested on: desmin; experiment: Pericyte desmin expression in C26 tumors; assay type: in vivo, mouse; conditions: C26 model, 100 mg/kg p.o. for two weeks; sunitinib P=0.0135, motesanib P<0.05
[3] = Intratumoral drug concentration and distribution by MALDI-MSI in C38 tumors; assay type: in vivo, mouse; conditions: 100 mg/kg p.o. for two weeks
[4] = tested on: C38 tumors; experiment: Microvessel areas; assay type: in vivo, mouse; conditions: C38 model, 100 mg/kg p.o. for two weeks; P<0.03
[5] = Intratumoral drug concentration and distribution by MALDI-MSI in C26 tumors; assay type: in vivo, mouse; conditions: for intratumoral drug distribution (MALDI-MSI): C26 tumors, 100 mg/kg p.o. for two weeks
[6] = tested on: PDGFRβ; conditions: ref [18]; cited from earlier work
[7] = tested on: C26 tumors; experiment: Intratumoral hypoxia; assay type: in vivo, mouse; conditions: C26 model, 100 mg/kg p.o. for two weeks; P=0.0152
[8] = tested on: C38 mouse colorectal carcinoma; conditions: C57Bl/6 mice; previously published study; ref [38]; cited from earlier work

Row | SMILES | C38 tumor growth inhibition [1] | pericyte desmin expression [2] | intratumoral drug distribution (MALDI-MSI) [3] | intratumoral microvessel areas (antivascular/antiangiogenic effect) [4] | intratumoral drug distribution (MALDI-MSI) [5] | IC50 value against PDGFRβ, rank among the tested RTKIs [6] | intratumoral hypoxia [7] | rank of intratumoral concentration among the five RTKIs ([5]; mouse, in vivo, po, 100 mg/kg) | intratumoral drug concentration vs untreated controls ([3]; P=0.0006) | intratumoral vatalanib concentration ([3]; C57Bl/6 mice, P=0.0025 vs C26) [µmol/mL] | C38 tumor burdens [8]
1 | CC1(C)CNc2cc(NC(=O)c3cccnc3NCc3ccncc3)ccc21 [motesanib] | no significant tumor growth inhibitory | significantly decreased | trace-level | no significant | inhomogeneous | – | – | – | – | – | –
2 | Cc1ccc(Nc2nccc(N(C)c3ccc4c(C)n(C)nc4c3)n2)cc1S(N)(=O)=O [pazopanib] | no significant tumor growth inhibitory | – | trace-level | no significant | inhomogeneous | – | – | – | – | – | –
3 | CNC(=O)c1cc(Oc2ccc(NC(=O)Nc3ccc(Cl)c(C(F)(F)F)c3)cc2)ccn1 [sorafenib] | no significant tumor growth inhibitory | – | trace-level | no significant | Only traces | – | – | – | – | – | –
4 | CCN(CC)CCNC(=O)c1c(C)[nH]c(/C=C2\C(=O)Nc3ccc(F)cc32)c1C [sunitinib] | significant antitumor | suppressed | well-distributed | significant | homogeneously distributed | lowest IC50 value | significantly increased | highest values | – | – | –
5 | Clc1ccc(Nc2nnc(Cc3ccncc3)c3ccccc23)cc1 [vatalanib] | robust and significant growth-inhibitory effect | – | well-distributed | significant decrease | Only traces | – | – | – | significantly higher | 0.116 | significantly decreased
